# Source: PubChem BioAssay (several laboratories)
# CendR NRP1 mod: modulators of CendR peptide binding to NRP-1, primary screen, biochemical, fluorescence polarization, uHTS. Neuropilin-1 (Homo sapiens), O14786. FAM-RPARPAR peptide binding to NRP-1. inhibition, % at 25 µM. 360,000 tested, 0.85% active. AID 602438, 2012;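 active = inhibition or corrected inhibition above about 18%, plus a signal ratio from 0.5 to 1.5, limit read from the data, passing the limit was not always enough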
# ASAP1 GAP inh: inhibitors of human ASAP1 ArfGAP activity, primary screen, biochemical, fluorescence polarization. Arf-GAP with SH3 domain, ANK repeat and PH domain-containing protein 1 (Homo sapiens), …. ASAP1-stimulated ARF1 GTP hydrolysis, GDP FP detection. inhibition, % at 16.5 µM. 360,000 tested, 0.19% active; in the data active = inhibition above about 25%;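 also: 0% = vehicle with enzyme and substrate and 100% = no enzyme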
# ARFGAP1 inhibitor: inhibitors of rat ARFGAP1 GAP activity, primary screen, biochemical, fluorescence polarization, GDP tracer | ADP-ribosylation factor GTPase-activating protein 1 (Rattus norvegicus), Q62848 | Arfgap1-stimulated ARF1 GTP hydrolysis, GDP FP detection | inhibition, % at 16.5 µM | 360,000 tested, 0.26% active | AID 651572, 2012;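 active = inhibition above a per-plate limit, mean inhibition of low control wells plus 3 SD, cut at about 25% in these data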;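 also: 0% = DMSO wells with enzyme and 100% = wells lacking Arfgap1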
# Target sequence (Q62848 1-136 limits assumed): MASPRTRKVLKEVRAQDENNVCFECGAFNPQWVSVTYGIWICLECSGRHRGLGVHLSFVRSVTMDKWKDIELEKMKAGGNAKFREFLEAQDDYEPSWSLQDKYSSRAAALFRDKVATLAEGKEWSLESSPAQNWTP
#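 Material: truncated rat Arfgap1 GAP domain; Incubation: compound-enzyme preincubation 20 min, reaction 120 min, detection 60 min, 25 °C; Read-out: percent inhibition of Arfgap1-stimulated GTP hydrolysis; Technique: FP, GDP Alexa 633 tracer displaced from anti-GDP antibody, 620/688 nm; Controls: No-Arfgap1 wells (100%) versus DMSO full-reaction wells (0%); Replication: single well per compound.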
# Granule exo inh: LAMP-1 surface exposure blockers, TALL-104 cells – cell-based, flow cytometry, MLPCN library, primary screen; TALL-104 LAMP-1 surface exposure; cells stimulated with thapsigargin and PMA; AID 651702, 2012; inhibition, % at 10 µM; 360,000 tested, 0.66% active;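 active = inhibition above about 55%, limit read from the data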
# V-ATPase pH: regulators of yeast V-ATPase proton pumping, primary screen, pHLuorin cytosolic pH fluorescence; S. cerevisiae; response, % at 10 µM; 350,000 tested, 0.37% active; AID 504577, 2011; in the data active = response mostly above about 7.3%, no sharp cut-off; inactive = mostly below about 5.4%; also: actives read high
# Starred values were filed as active, the others as inactive; / = no result shown. Sampled rows, rich in hits. Any-hit rate of the full collection: about 2.2%.
SMILES,CendR NRP1 mod,ASAP1 GAP inh,ARFGAP1 inhibitor,Granule exo inh,V-ATPase pH
Cc1ccc(C)c(CC(=O)N2CCCCC2c2cc(C(=O)Nc3ccc(F)c(Cl)c3)no2)c1 (configuration not stated),4,-2,3,8,/
CCOc1ccccc1NC(=O)COC(=O)c1nc2nccc(C)n2n1,-2,-7,-9,-9,4
CN(C)c1ncnc2c1ncn2C1CCCO1 (configuration not stated),26*,-3,0,1,1
CCOc1ccc(CCNC(=O)C2(c3ccccc3)CC2)cc1OCC,20*,-5,6,0,3
CN1CCCCC(NC(=O)C2CCCCC2)C1=O (configuration not stated),/,12,14,/,/
Cc1onc(-c2ccccc2Cl)c1C(=O)N1CCOC12CCN(c1cccc(F)n1)CC2,18*,-9,-10,-2,-2
COc1ccc(CCNC(=O)c2nnn(CC(=O)Nc3ccccc3C)c2N)cc1OC,28*,-7,-2,1,0
O=[N+]([O-])c1cc([N+](=O)[O-])c(Oc2c(F)cccc2F)cc1NN1CCCCC1,-4,15,-12,78*,-1
Cc1ccc(S(=O)(=O)CCC(=O)NCc2ccccc2F)cc1,16,0,-8,-7,-5
CCOC(=O)c1csc(COc2ccccc2Cl)n1,12,1,-1,-11,-1
CCC1=C2CC[C@H]3C(=O)N(c4ccccc4)C(=O)[C@H]3[C@H]2[C@@]2(C)C(=NCc3ccccc3)OC(=O)N2C1=O,-3,10,-4,16,2
COc1ccc(C2CC(=O)C(c3ccc(C(N)=O)cc3)=CN2Cc2ccccc2)cc1 (configuration not stated),/,-3,4,/,/
O=C1C=CC(=Nc2cccc3c2C(=O)c2ccccc2-3)O1,-29,/,/,0,11*
C/C(=N\NC(N)=S)C1=CCC2C3CC[C@H]4CC(O)CC[C@]4(C)C3CC[C@]12C (some centres not stated),8,-1,4,56*,-5
CC(C)(C)[C@H]1COC(=O)[C@H](NC(=O)OCC2c3ccccc3-c3ccccc32)C/C=C\C[C@@H](CC(=O)N[C@@H](CO)Cc2ccccc2)C(=O)N1,19*,-5,-2,2,-3
O=C(O)CSc1nnc(-c2ccc3c(c2)OCO3)o1,3,-5,10,-4,-6
Cc1cc2c(nc1C)CCCN2S(=O)(=O)c1ccc(F)cc1,/,3,1,/,/
CCN(CC)S(=O)(=O)c1cccc2nsnc12,27*,16,5,0,-1
COc1cc(C(=S)N2CCOCC2)ccc1OC(=O)c1cc([N+](=O)[O-])c(C)c([N+](=O)[O-])c1,3,-10,-8,-1,2
CCNC(=O)C1(C)CCN(Cc2ccc(-c3ccccc3)cc2)C1 (configuration not stated),-2,-1,6,6,/
CCc1ccc(OCC(=O)OC(C)C(=O)Nc2ccc(Cl)cn2)cc1 (configuration not stated),1,-2,0,-1,-4
NC(=O)CC(NC(=O)c1ccc(Br)cc1)c1ccc(N2CCN(c3ccccn3)CC2)c([N+](=O)[O-])c1 (configuration not stated),11,3,20,65*,0
